# From ChEMBL document CHEMBL1132472, “Synthesis and pharmacological evaluation of some 8-cyanopyrido[3', 2':4,5]thieno[3,2-d]triazine derivatives as inhibitors of nitric oxide and eicosanoid biosynthesis” (J Med Chem, 1999)
# pIC50: −log10 of the molar value.
# Columns and labels:
# Mus musculus [1] = species on record: Mus musculus; experiment: (§1) Ability to inhibit the accumulation of PGE-2 in stimulated murine peritoneal macrophages; assay type: functional
# How it was run: (§2)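 Mouse peritoneal macrophages were elicited by ip thioglycolate (10%) and collected by lavage 4 days later. Adherent cells were stimulated with E. coli LPS (10 µg/mL) at 37 °C for 24 h with compound or vehicle. Supernatant PGE₂ was measured by radioimmunoassay. IC50 was calculated from at least four significant concentrations (n = 6).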
# Mus musculus [2] = species on record: Mus musculus; experiment: (§3) Ability to inhibit the generation of NO by stimulated murine peritoneal macrophages; assay type: functional, organism-based
# How it was run: (§4)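 Thioglycolate-elicited mouse peritoneal macrophages (lavage 4 days after ip 10% thioglycolate), adhered 2 h at 37 °C in arginine (1 mM)-containing buffered medium with 10% FBS. Cells stimulated with E. coli LPS 10 µg/mL for 24 h at 37 °C with test compound or vehicle. Supernatant nitrite measured fluorimetrically. IC50 from ≥4 concentrations (n = 6). Mean ± SEM.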
# [3] = target: T1, Prostaglandin G/H synthase 2 (Mus musculus) (UniProt Q05769); experiment: In vitro activity at a concentration of 10 uM against Prostaglandin G/H synthase 2
# T1 sequence (whole entry): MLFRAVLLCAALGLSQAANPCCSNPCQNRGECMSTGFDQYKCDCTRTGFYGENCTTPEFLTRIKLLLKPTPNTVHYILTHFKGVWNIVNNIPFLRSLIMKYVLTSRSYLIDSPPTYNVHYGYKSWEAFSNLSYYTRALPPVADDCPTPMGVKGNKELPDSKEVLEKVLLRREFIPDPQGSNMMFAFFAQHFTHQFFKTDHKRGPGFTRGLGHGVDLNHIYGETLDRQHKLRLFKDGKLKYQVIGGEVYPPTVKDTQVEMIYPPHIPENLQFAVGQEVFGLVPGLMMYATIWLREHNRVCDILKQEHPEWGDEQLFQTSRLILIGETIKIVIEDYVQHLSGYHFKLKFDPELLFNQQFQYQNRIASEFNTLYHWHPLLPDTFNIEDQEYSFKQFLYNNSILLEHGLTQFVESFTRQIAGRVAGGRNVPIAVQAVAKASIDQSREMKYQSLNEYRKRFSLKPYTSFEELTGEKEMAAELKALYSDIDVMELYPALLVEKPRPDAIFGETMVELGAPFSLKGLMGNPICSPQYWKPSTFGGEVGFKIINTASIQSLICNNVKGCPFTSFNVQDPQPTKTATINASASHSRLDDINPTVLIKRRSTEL
# [4] = target: T2, Nitric oxide synthase, inducible (Mus musculus) (UniProt P29477); experiment: In vitro activity at a concentration of 10 uM against Inducible nitric oxide synthase (iNOS)
# T2 sequence (whole entry): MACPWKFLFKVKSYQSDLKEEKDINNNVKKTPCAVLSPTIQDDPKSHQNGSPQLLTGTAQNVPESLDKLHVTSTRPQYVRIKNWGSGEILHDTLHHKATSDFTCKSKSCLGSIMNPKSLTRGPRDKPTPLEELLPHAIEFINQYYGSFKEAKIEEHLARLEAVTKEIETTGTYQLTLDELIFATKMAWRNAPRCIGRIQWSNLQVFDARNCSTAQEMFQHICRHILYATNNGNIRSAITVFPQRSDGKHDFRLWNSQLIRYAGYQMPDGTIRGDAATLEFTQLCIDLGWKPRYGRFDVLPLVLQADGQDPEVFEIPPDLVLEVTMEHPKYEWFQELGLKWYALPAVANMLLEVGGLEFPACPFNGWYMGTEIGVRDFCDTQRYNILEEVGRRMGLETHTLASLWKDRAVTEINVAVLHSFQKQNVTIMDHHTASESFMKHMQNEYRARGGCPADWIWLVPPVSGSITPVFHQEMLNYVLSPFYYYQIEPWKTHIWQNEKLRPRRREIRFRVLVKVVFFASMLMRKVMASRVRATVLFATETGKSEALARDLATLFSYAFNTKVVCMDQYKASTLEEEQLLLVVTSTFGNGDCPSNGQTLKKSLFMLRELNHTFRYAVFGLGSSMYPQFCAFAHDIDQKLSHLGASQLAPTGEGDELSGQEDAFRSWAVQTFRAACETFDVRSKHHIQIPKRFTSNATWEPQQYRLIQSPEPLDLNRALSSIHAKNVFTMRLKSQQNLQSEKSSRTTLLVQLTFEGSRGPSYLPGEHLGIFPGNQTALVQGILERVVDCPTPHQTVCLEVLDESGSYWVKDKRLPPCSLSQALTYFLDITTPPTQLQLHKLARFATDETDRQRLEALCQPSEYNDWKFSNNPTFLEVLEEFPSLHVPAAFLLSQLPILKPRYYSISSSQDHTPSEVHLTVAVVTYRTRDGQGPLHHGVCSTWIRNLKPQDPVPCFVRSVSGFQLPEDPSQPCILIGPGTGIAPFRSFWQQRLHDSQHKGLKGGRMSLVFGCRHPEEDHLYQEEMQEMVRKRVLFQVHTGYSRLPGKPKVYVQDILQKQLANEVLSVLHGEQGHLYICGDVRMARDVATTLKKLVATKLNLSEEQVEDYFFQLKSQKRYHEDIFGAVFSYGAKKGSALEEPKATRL
# Mus musculus [5] = species on record: Mus musculus; experiment: as §1; assay type: functional; design: concentration or dose not given beside the values; how it was run: as §2
# Mus musculus [6] = species on record: Mus musculus; experiment: as §3; assay type: functional; design: concentration or dose not given beside the values; how it was run: as §4
# [7] = target: Prostaglandin G/H synthase 1 (Homo sapiens) (UniProt P23219); experiment: In vitro activity at a concentration of 10 uM against Prostaglandin G/H synthase 1
# How it was run: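 Microsomes were prepared by 2000g spin for 5 min, then 100000g for 100 min, both at 4 °C. Microsomes (20 µg protein/tube) were incubated with arachidonic acid plus compound at 10 µM or vehicle. TXB₂ formed was measured by radioimmunoassay.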
# Mus musculus [8] = species on record: Mus musculus; experiment: Compound was evaluated to inhibit Nitrite accumulation in simulated macrophages; assay type: functional
# Mus musculus [9] = species on record: Mus musculus; experiment: Compound was evaluated to inhibit PGE-2 accumulation in simulated macrophages; assay type: functional
# How it was run: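 Adherent thioglycolate-elicited mouse peritoneal macrophages were stimulated with E. coli LPS (10 µg/mL) for 24 h at 37 °C in the presence of compound at 10 µM or vehicle. Supernatant PGE₂ was measured by radioimmunoassay and expressed as % inhibition, mean ± SEM, n = 6-9.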
# Chain of Prostaglandin G/H synthase 1 (Homo sapiens) (P23219 whole entry): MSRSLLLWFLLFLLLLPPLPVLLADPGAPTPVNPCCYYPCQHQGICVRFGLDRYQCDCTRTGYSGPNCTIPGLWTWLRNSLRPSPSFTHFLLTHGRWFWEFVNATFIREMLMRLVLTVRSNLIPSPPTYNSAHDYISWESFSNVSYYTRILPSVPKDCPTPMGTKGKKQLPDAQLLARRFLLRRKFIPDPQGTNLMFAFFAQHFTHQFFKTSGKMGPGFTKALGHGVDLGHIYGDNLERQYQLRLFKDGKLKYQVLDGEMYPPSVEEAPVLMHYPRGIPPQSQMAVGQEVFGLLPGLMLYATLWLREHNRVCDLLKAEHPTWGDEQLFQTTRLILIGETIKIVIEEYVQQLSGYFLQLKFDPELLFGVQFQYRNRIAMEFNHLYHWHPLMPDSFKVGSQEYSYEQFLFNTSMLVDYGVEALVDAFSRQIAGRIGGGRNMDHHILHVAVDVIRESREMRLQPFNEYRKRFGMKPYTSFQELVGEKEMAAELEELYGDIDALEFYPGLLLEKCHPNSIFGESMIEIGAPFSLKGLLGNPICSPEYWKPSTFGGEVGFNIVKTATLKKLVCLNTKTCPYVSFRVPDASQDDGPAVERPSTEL
compound,measurement,setting,value
CS(=O)(=O)Nc1ccc([N+](=O)[O-])cc1OC1CCCCC1 [NS-398],pIC50,Mus musculus [1],8.51
C[C@@H]1C[C@H]2[C@@H]3CCC4=CC(=O)C=C[C@]4(C)[C@@]3(F)[C@@H](O)C[C@]2(C)[C@@]1(O)C(=O)CO [DEXAMETHASONE],pIC50,Mus musculus [1],9.00
same,pIC50,Mus musculus [2],7.45
CC1CCN(c2nc3sc4c(N5CCC(C)CC5)nnnc4c3cc2C#N)CC1,Activity ((ng of PGE2) (mg of protein)-1),[3],13.9
same,Activity (pM of citrulline min-1 (mg of protein)-1),[4],12.4
same,Inhibition,Mus musculus [5],52.1%
same,Inhibition,Mus musculus [6],37.8%
same,Activity ((ng of TXB2) (mg of protein)-1),[7],124
CC(=O)c1ccc(N2CCN(c3nnnc4c3sc3nc(N5CCN(Cc6ccccc6)CC5)c(C#N)cc34)CC2)cc1,Activity ((ng of PGE2) (mg of protein)-1),[3],15.8
same,Activity (pM of citrulline min-1 (mg of protein)-1),[4],13.5
same,Inhibition,Mus musculus [5],50.1%
same,Inhibition,Mus musculus [6],51.6%
same,Activity ((ng of TXB2) (mg of protein)-1),[7],134
COc1ccc2c(c1)c(CC(=O)O)c(C)n2C(=O)c1ccc(Cl)cc1,Activity ((ng of TXB2) (mg of protein)-1),[7],63.8
N#Cc1cc2c(nc1N)sc1c(Cl)nnnc12,Inhibition,Mus musculus [5],1%
same,Inhibition,Mus musculus [6],13.9%
CC(=O)c1ccc(N2CCN(c3nnnc4c3sc3nc(N5CCOCC5)c(C#N)cc34)CC2)cc1,Activity ((ng of PGE2) (mg of protein)-1),[3],16.6
same,Activity (pM of citrulline min-1 (mg of protein)-1),[4],14.2
same,Inhibition,Mus musculus [5],34.6%
same,Inhibition,Mus musculus [6],45.6%
same,Activity ((ng of TXB2) (mg of protein)-1),[7],142
N#Cc1cc2c(nc1NCc1ccccc1)sc1c(Br)nnnc12,Inhibition,Mus musculus [5],0.4%
same,Inhibition,Mus musculus [6],12.2%
N#Cc1cc2c(nc1N1CCOCC1)sc1c(N3CCNCC3)nnnc12,Activity ((ng of PGE2) (mg of protein)-1),[3],16.5
same,Activity (pM of citrulline min-1 (mg of protein)-1),[4],15.1
same,Inhibition,Mus musculus [5],31.3%
same,Inhibition,Mus musculus [6],43.3%
same,Activity ((ng of TXB2) (mg of protein)-1),[7],149
CC(=O)c1ccc(N2CCN(c3nnnc4c3sc3nc(N5CCC(C)CC5)c(C#N)cc34)CC2)cc1,Activity ((ng of PGE2) (mg of protein)-1),[3],14.3
same,Activity (pM of citrulline min-1 (mg of protein)-1),[4],12.5
same,Inhibition,Mus musculus [5],45.6%
same,Inhibition,Mus musculus [6],42.6%
same,Activity ((ng of TXB2) (mg of protein)-1),[7],127
N#Cc1cc2c(nc1N1CCOCC1)sc1c(Cl)nnnc12,Activity (pM of citrulline min-1 (mg of protein)-1),[4],14
same,Inhibition,Mus musculus [5],59.5%
same,Inhibition,Mus musculus [6],51.8%
same,Activity ((ng of TXB2) (mg of protein)-1),[7],112
CN1CCN(c2nnnc3c2sc2nc(NCc4ccccc4)c(C#N)cc23)CC1,Inhibition,Mus musculus [5],56.4%
same,Inhibition,Mus musculus [6],14.1%
CN1CCN(c2nnnc3c2sc2nc(N4CCN(Cc5ccccc5)CC4)c(C#N)cc23)CC1,Activity ((ng of PGE2) (mg of protein)-1),[3],14.6
same,Activity (pM of citrulline min-1 (mg of protein)-1),[4],13.1
same,Inhibition,Mus musculus [5],55.1%
same,Inhibition,Mus musculus [6],50.6%
same,Activity ((ng of TXB2) (mg of protein)-1),[7],123
N=C(N)NN [PIMAGEDINE],Activity (pM of citrulline min-1 (mg of protein)-1),[4],5.4
same,pIC50,Mus musculus [2],4.60
CC1CCN(c2nnnc3c2sc2nc(N4CCOCC4)c(C#N)cc23)CC1,Activity ((ng of PGE2) (mg of protein)-1),[3],13
same,Activity (pM of citrulline min-1 (mg of protein)-1),[4],13.1
same,pIC50,Mus musculus [8],5.47
same,pIC50,Mus musculus [9],6.22
same,Inhibition,Mus musculus [5],89.6%
same,Inhibition,Mus musculus [6],88.7%
same,Activity ((ng of TXB2) (mg of protein)-1),[7],130
CC(=O)c1ccc(N2CCN(c3nc4sc5c(Cl)nnnc5c4cc3C#N)CC2)cc1,Activity (pM of citrulline min-1 (mg of protein)-1),[4],14.1
same,pIC50,Mus musculus [1],6.05
same,pIC50,Mus musculus [2],4.95
same,Inhibition,Mus musculus [5],94.5%
same,Inhibition,Mus musculus [6],44.7%
same,Activity ((ng of TXB2) (mg of protein)-1),[7],104
N#Cc1cc2c(nc1N1CCOCC1)sc1c(N3CCSCC3)nnnc12,Inhibition,Mus musculus [5],36.1%
same,Inhibition,Mus musculus [6],31.4%
CC1CCN(c2nc3sc4c(Cl)nnnc4c3cc2C#N)CC1,Inhibition,Mus musculus [5],49%
same,Inhibition,Mus musculus [6],6.1%
same,Activity ((ng of TXB2) (mg of protein)-1),[7],130
N#Cc1cc2c(nc1NCc1ccccc1)sc1c(N3CCOCC3)nnnc12,Inhibition,Mus musculus [5],28.5%
same,Inhibition,Mus musculus [6],41.1%
N#Cc1cc2c(nc1N1CCC(Cc3ccccc3)CC1)sc1c(Cl)nnnc12,Activity (pM of citrulline min-1 (mg of protein)-1),[4],13.1
same,Inhibition,Mus musculus [5],57.9%
same,Inhibition,Mus musculus [6],48.8%
same,Activity ((ng of TXB2) (mg of protein)-1),[7],128
